Here are results for one compound from PubChem BioAssay AID463144 (The Scripps Research Institute Molecular Screening Center, 2010).

The subject of the assay is HEK293T G6PC promoter luciferase with RORa, 20 h. Put plainly: G6PC promoter luciferase repression by compounds – cell-based, luminescence, single concentration, counter-screen for RORA inverse agonist project, late-stage follow-up (AID 463144). Conditions: at 10 µM; active compounds read low. In short, it runs like this: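 Material – HEK293T with RORa, SRC-2 and G6PC promoter luciferase reporter · Compound – one dose, 10 µM nominal · Timing – compound exposure of 20 h · Signal – luciferase luminescence from G6PC promoter reporter · Evaluation – average fold change versus vehicle wells · Controls – DMSO-only vehicle cells as reference · Replication – n of 6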
A general note: The purpose of a counterscreen is to sort out artefacts and off-target activity.

With `O=S(=O)(Nc1ccc(C(O)(C(F)(F)F)C(F)(F)F)cc1)c1cccs1`, the fold change is 0.64.
